Source: PubChem BioAssay
APJ antagonist – antagonists of human APJ apelin receptor. P35414. CHO-K1 APJ beta-arrestin complementation, luminescence. inhibition, % at 20 µM. 330,000 tested, 0.32% active. AID 2521;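 active means inhibition above about 40% at 20 µM, limit read from the data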;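 further: cells challenged with 10 nM apelin-13 agonist together with compound; plate controls were apelin-13 plus DMSO wells for no effect and DMSO wells lacking apelin-13 for full effect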
Target sequence (P35414 whole entry, looked up): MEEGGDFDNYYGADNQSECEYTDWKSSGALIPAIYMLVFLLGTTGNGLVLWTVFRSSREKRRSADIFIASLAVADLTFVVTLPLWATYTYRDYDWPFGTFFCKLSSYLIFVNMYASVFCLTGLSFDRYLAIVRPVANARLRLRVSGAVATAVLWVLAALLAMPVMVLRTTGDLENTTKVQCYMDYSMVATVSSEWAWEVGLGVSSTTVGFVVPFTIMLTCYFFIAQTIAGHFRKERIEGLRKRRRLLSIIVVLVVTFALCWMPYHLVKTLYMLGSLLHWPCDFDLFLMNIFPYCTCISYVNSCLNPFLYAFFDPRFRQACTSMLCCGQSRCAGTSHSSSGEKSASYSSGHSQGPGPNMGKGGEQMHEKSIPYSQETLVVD
APJ ag – agonists of human APJ apelin receptor | CHO-K1 APJ PathHunter beta-arrestin, luminescence; 0% DMSO wells, 100% apelin | activation, % at 20 µM | 330,000 tested, 0.11% active | AID 2520;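 active means activation more than six SD over the plate average, tested at 20 µM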;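 further: 0% = DMSO alone and 100% = apelin-13 at 10 nM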
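Assay system: engineered CHO-K1 APJ arrestin reporter cells; Amount: 1000 CHO-K1 reporter cells seeded per well; Dosing: one dose, 20 µM compound, 1% DMSO; Times: compound stimulation 90 min at 25 °C, detection 60 min; Measured by: luminescent beta-gal fragment complementation, chemiluminescent substrate; Read-out: APJ–arrestin association signal; Controls: DMSO vs Apelin-13 10 nM.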
CXCR6 inh – CXCR6 (human) receptor inhibition. O00574. CHO-K1 PathHunter CXCR6 beta-arrestin, luminescence. inhibition, % at 20 µM. 360,000 tested, 0.36% active. AID 602244; in the data active means inhibition above about 34%, passing the limit was not always enough;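 further: antagonist mode with CXCL16 agonist at 10 nM final; 0% = 10 nM CXCL16 with DMSO and 100% = unstimulated wells without agonist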
B2AR ag – activates human beta-2 adrenergic receptor causing internalization. P07550. Am2.2-beta2AR cells, FAP receptor internalization, flow cytometry. response, % (no concentration beside the values). 340,000 tested, 0.43% active. AID 504454;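 active means response above a set limit, near 3 SD of response in nonfluorescent compounds, cut at about 42% in these data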
CCR6 antag – CCR6 (human) receptor antagonism | P51684 | CHO-K1 CCR6 PathHunter beta-arrestin, luminescence, CCL20-stimulated | inhibition, % at 20 µM | 340,000 tested, 0.49% active | AID 493098;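 active means compounds whose inhibition of the agonist-driven luminescence signal at 20 µM reaches about 50%, limit read from the data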;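 further: cells stimulated with CCL20 at 14 nM final; plate controls were DMSO with CCL20 for no effect and DMSO without agonist for full effect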
EBI2 antag – EBI2 (human) antagonism. AID 651636. EBI2 beta-arrestin recruitment, luminescence, 7a,25-OHC stimulated. P32249. inhibition, % at 5 µM. 360,000 tested, 0.81% active; in the data active means inhibition above about 38%;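 further: enzyme fragment complementation signal reports receptor beta-arrestin coupling in cells; 0% = agonist plus DMSO wells and 100% = wells without agonist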
EBI2 conf – confirmation of human EBI2 receptor antagonists; inhibition, % at 5 µM; EBI2 beta-arrestin luminescence, 7a,25-OHC antagonism; shares compounds with EBI2 antag; AID 651997; 2,400 tested, 29% active;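 active means inhibition of at least 50%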
EBI2 agonist – activates EBI2, counter-screen for EBI2 antagonists; shares compounds with EBI2 antag; EBI2-expressing cells, agonist mode, luminescence, 60 min; 0% vehicle, 100% 7α,25-dihydroxycholesterol control; activation, % at 5 µM; 2,400 tested, under 10 active; AID 652000;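 active means activation of at least 50%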
bGal counter – beta-galactosidase inhibition counter-screen. inhibition, % at 5 µM. 2,400 tested, 1% active. purified beta-galactosidase, luminescent Galacton Star, 15 min. AID 652176. shares compounds with EBI2 antag;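 active means replicate-average signal at least 3 plate SD below neutral wells, shown as high inhibition, flagging enzyme-inhibiting false positives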;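 further: 0% = DMSO wells with enzyme and 100% = wells lacking enzyme; higher means stronger loss of beta-gal luminescence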
Active calls of the source: *. Only some compounds are listed: those with a hit (about 1.8% of all), similar ones and a draw of the others.

Results for O=C(CSc1nc2ccc(Nc3nc(N4CCOCC4)nc(N4CCOCC4)n3)cc2s1)Nc1ccccc1Cl ?
APJ antagonist: -30; APJ ag: 3; CXCR6 inh: -6; B2AR ag: 13; CCR6 antag: -2; EBI2 antag: 9

What do the screens show for `O=S(=O)(/C(=C/c1ccc(C(F)(F)F)cc1)c1nc2ccccc2[nH]1)c1ccccc1`?
CXCR6 inh: 0; B2AR ag: 22; EBI2 antag: 36

Results for Cc1ccc(OCC(=O)N2CCN(S(=O)(=O)c3ccccc3[N+](=O)[O-])CC2)cc1 ?
APJ antagonist: 0; APJ ag: -4; CXCR6 inh: -9; B2AR ag: -5; CCR6 antag: 3; EBI2 antag: 84*; EBI2 conf: 60*; EBI2 agonist: 0; bGal counter: -5

Results for O=C1CC2(CCN(C(=O)COc3ccccc3)CC2)Oc2ccccc21 ?
APJ antagonist: 8; APJ ag: 0; CXCR6 inh: -2; B2AR ag: 1; CCR6 antag: 3; EBI2 antag: 46*; EBI2 conf: 20; EBI2 agonist: 2; bGal counter: 4

What do the screens show for `O=C(COc1ccc(F)cc1)N1CCC(Cc2ccccc2)CC1`?
APJ antagonist: 24; APJ ag: -5; CXCR6 inh: -4; B2AR ag: -1; CCR6 antag: 3; EBI2 antag: 74*; EBI2 conf: 50*; EBI2 agonist: 1; bGal counter: 10

How did O=C(NCCN1CCC(n2c(=O)[nH]c3ccccc32)CC1)c1cccs1 do in these assays?
CXCR6 inh: 0; EBI2 antag: -6

What do the screens show for `COc1cccc(N(CC(=O)NCCSc2ccc(Cl)cc2)S(C)(=O)=O)c1`?
APJ antagonist: 4; APJ ag: 1; CXCR6 inh: -1; B2AR ag: 1; CCR6 antag: 1; EBI2 antag: 87*; EBI2 conf: 69*; EBI2 agonist: 1; bGal counter: 9

Results for Cc1ccc(/C=N/NC(=O)CSCc2ccc(Cl)cc2)cc1 ?
APJ antagonist: 12; APJ ag: -1; CXCR6 inh: -3; B2AR ag: -3; CCR6 antag: 2; EBI2 antag: 62*; EBI2 conf: 44; EBI2 agonist: -1; bGal counter: -20

What do the screens show for `COc1ccc(-c2c3c(cc4ncn(Cc5ccccc5)c24)COC3=O)cc1`?
APJ antagonist: 12; APJ ag: -3; CXCR6 inh: 8; B2AR ag: -7; CCR6 antag: 18; EBI2 antag: 0

What do the screens show for `CC(=NNc1nc2ccccc2o1)c1cc2ccccc2cn1`?
CXCR6 inh: -6; B2AR ag: -134; CCR6 antag: -16; EBI2 antag: 1

How did CCCCC(C(=O)NC1CCCC1)N(C(=O)c1snc(C(N)=O)c1N)c1ccc(C)cc1 (configuration not stated) do in these assays?
APJ antagonist: 12; APJ ag: 2; CXCR6 inh: 11; B2AR ag: -6; CCR6 antag: 11; EBI2 antag: 50*; EBI2 conf: 49; EBI2 agonist: 0; bGal counter: 6

Results for Cc1cc(N=O)c(C)cc1O ?
CXCR6 inh: 0; EBI2 antag: 7

Results for COc1cc(/C=C/C(=O)N2CCN(Cc3ccccc3)CC2)cc(OC)c1OC ?
APJ antagonist: 18; APJ ag: -1; CXCR6 inh: 4; B2AR ag: 2; CCR6 antag: 12; EBI2 antag: 61*; EBI2 conf: 27; EBI2 agonist: 1; bGal counter: 7

Results for CCOC(=O)[C@]12CCCC=C1N(Cc1ccccc1)C(=O)[C@H](CC(=O)N1CCC(c3ccccc3)CC1)C2 ?
EBI2 antag: 15

What do the screens show for `O=C(COC(=O)/C=C/c1cccs1)NC(c1ccccc1)c1ccccc1`?
APJ antagonist: 15; APJ ag: -1; CXCR6 inh: 4; B2AR ag: -2; CCR6 antag: 2; EBI2 antag: 62*; EBI2 conf: 29; EBI2 agonist: 0; bGal counter: 9

What do the screens show for `O=c1n(Cc2ccccc2)c2cc(Cl)cnc2n1Cc1ccccc1`?
APJ antagonist: 29; APJ ag: -3; CXCR6 inh: 8; B2AR ag: -3; CCR6 antag: 19; EBI2 antag: 71*; EBI2 conf: 50*; EBI2 agonist: 0; bGal counter: 6

What do the screens show for `CSCCC(NS(=O)(=O)c1ccccc1)C(=O)Nc1nccs1` (configuration not stated)?
APJ antagonist: 19; APJ ag: 4; CXCR6 inh: -4; B2AR ag: 11; CCR6 antag: 9; EBI2 antag: -7

What do the screens show for `O=C1CC2(CCN(C(=O)C3CC(=O)N(c4ccccc4)C3)CC2)Oc2ccccc21` (configuration not stated)?
APJ antagonist: -49; APJ ag: -6; CXCR6 inh: -1; B2AR ag: 2; CCR6 antag: -2; EBI2 antag: 65*; EBI2 conf: 21; EBI2 agonist: 1; bGal counter: 6

What do the screens show for `Cc1ccc([N+](=O)[O-])cc1S(=O)(=O)Nc1ccc(C(=O)NCC2CCCO2)cc1` (configuration not stated)?
APJ antagonist: 0; APJ ag: -2; CXCR6 inh: 2; B2AR ag: 4; CCR6 antag: 9; EBI2 antag: -9

How did CSc1ccc(/C=N/NC(=O)CN2CCN(Cc3ccccc3)CC2)cc1 do in these assays?
APJ antagonist: -9; APJ ag: -1; CXCR6 inh: -6; B2AR ag: -5; CCR6 antag: 13; EBI2 antag: 50*; EBI2 conf: 42; EBI2 agonist: 0; bGal counter: -11

How did COc1ccc(S(=O)(=O)Nc2ccncc2)c(C)c1C do in these assays?
APJ antagonist: 5; APJ ag: 1; CXCR6 inh: -4; B2AR ag: -4; CCR6 antag: 0; EBI2 antag: -3

Results for CCCCn1c2ccc(C)cc2c2nnc(SCCN3CCCCC3)nc21 ?
APJ antagonist: -3; APJ ag: -2; CXCR6 inh: 1; B2AR ag: -22; CCR6 antag: 13; EBI2 antag: 69*; EBI2 conf: 28; EBI2 agonist: 0; bGal counter: 2
